Measurements from different studies.
Target: Dual serine/threonine and tyrosine protein kinase (DSTYK, Homo sapiens, UniProt Q6XUX3)
Sequence (Q6XUX3 1-929, as in one of the studies): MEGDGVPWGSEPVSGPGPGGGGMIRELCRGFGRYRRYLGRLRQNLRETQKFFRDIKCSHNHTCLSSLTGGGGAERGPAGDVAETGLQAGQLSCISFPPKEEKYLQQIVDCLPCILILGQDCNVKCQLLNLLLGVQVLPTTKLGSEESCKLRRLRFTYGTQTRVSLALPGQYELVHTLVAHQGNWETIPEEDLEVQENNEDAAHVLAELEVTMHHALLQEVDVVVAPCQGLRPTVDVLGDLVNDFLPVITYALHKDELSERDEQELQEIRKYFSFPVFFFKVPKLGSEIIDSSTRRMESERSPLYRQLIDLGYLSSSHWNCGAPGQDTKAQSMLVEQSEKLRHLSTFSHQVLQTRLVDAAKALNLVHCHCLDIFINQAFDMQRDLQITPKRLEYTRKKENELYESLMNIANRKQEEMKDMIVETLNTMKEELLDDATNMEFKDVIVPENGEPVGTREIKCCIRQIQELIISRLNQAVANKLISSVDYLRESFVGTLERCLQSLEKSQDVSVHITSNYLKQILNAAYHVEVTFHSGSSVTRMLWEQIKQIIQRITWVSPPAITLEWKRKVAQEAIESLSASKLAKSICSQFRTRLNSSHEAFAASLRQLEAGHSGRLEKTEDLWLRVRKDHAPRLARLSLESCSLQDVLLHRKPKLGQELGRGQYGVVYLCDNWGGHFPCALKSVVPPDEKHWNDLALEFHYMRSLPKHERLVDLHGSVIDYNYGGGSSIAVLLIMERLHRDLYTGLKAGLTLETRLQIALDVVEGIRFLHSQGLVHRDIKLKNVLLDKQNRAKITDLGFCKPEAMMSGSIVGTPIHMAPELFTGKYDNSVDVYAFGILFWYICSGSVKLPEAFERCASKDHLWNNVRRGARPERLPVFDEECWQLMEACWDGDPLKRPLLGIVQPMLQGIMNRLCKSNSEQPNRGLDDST

With `Cc1ccc(Nc2nccc(N(C)c3ccc4c(C)n(C)nc4c3)n2)cc1S(N)(=O)=O` the remaining activity was 94.3% (enzyme activity; inhibitor; 0.5 µM).
With `CC1=C(C#N)[C@@H](c2ccc3[nH]nc(C)c3c2)C(C#N)=C(c2ccc(Cl)cc2)N1` the remaining binding was 100% (cell-free assay; competition with immobilised ligand; 1 µM).
With `Cc1ccc(C(=O)Nc2ccc(CN3CCN(C)CC3)c(C(F)(F)F)c2)cc1C#Cc1cnc2cccnn12` the remaining activity was 95% (enzyme activity; inhibitor; 23.5 nM).
`CSc1cccnc1N1CCN(Cc2nc3ccccc3[nH]2)CC1` has a remaining binding of 76% (cell-free assay; competition with immobilised ligand; 1 µM).
`Cc1cnn2ncc(-c3ccnc(N(C)C)n3)c2c1` gave a remaining binding of 97% (binding; 1 µM).
`O=C(Nc1cnn(-c2csc(C(=O)NC3COC3)c2)c1)Nc1ccccc1Cl` has a remaining activity of 102% (enzyme activity; inhibitor; 5 µM).
`CC(C)(C)c1nc2c(s1)c1nc(N)ncc1c1ccc(NS(=O)(=O)c3c(F)cccc3F)c(F)c12` gave a remaining activity of 83% (enzyme activity; inhibitor; radiometric; 1 µM).
`CC(C)(O)[C@H]1CC[C@H](Nc2ccc3ncc(-c4cccc(C(F)(F)F)c4)n3n2)CC1` gave a remaining activity of 97.1% (enzyme activity; inhibitor; 1 µM).
For `CC(C)(C)c1nc(-c2cccc(NS(=O)(=O)c3c(F)cccc3F)c2F)c(-c2ccnc(N)n2)s1`, the remaining activity was 82% (enzyme activity; inhibitor; radiometric; 1 µM).
For `N#CCCc1ccc2c(c1)-c1[nH]c3ccc([N+](=O)[O-])cc3c1CC(=O)N2`, the remaining signal was 67.1% (cell-free assay; 0.5 µM).
The remaining binding of `CCCOc1ccc([C@H]2[C@H](C(=O)O)[C@@H](c3ccc4c(c3)OCO4)CN2CC(=O)Nc2c(CC)cccc2CC)cc1` is reported as 73% (cell-free assay; competition with immobilised ligand; 1 µM).
The remaining signal of `Nc1ncnc2occ(-c3ccc(NC(=O)Nc4cc(C(F)(F)F)ccc4F)cc3)c12` is reported as 2.8% (cell-free assay; inhibitor; 20 µM).
With `Cc1sc(C(=O)NC2COC2)cc1-n1cc(NC(=O)Nc2c(F)cccc2Cl)cn1` the remaining activity was 96.6% (enzyme activity; inhibitor; 10 µM).
The remaining binding of `Cc1cc(-n2nc(Cc3cc(F)cc(C(F)(F)F)c3)nc2C)ccc1C(N)=O` is reported as 97% (cell-free assay; competition with immobilised ligand; 1 µM).
The remaining signal of `O=C1Nc2ccc(Cl)cc2C1=Cc1cc(Cl)c(O)c(Cl)c1` is reported as 89.6% (cell-free assay; 0.5 µM).
